Activity calls are given as the source filed them. Rule as the data show it, unless noted: active = inhibition above about 30%; inactive = the rest.
Legend:
[1] = Her2 expression decrease, cell viability multiplex – SKBR3 breast tumor cells, AlphaScreen, ATP viability, primary screen (AID 461;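 active = Her2 level under about 52% in both replicate screens, with viability over 70% of control, limit read from the data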;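 as to Her2 level: lower value means less Her2 protein in the cells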;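 as to viability: percent of carrier control wells set as 100% viability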); conditions: SKBR3 Her2 protein level, 18-24 h, measured here: SKBR3 viability, ATP luminescence, at 10 µM
[2] = molecular target: Receptor tyrosine-protein kinase erbB-2 (Homo sapiens) (UniProt P04626); test: as above; conditions: 18-24 h, at 10 µM, stronger effect = lower value
[3] = reduced viability of SK-BR-3 breast cancer cells – cell-based, 24 h, human, pilot screen (AID 572;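 active = viability at or below 10% of carrier control in both of two separate runs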;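 also: compound exposure lasted between 18 and 24 h rather than exactly 24 h; 100% = carrier-treated control wells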); conditions: SK-BR-3 viability, CellTiter-Glo luminescence, at 10 µM, stronger effect = lower value
[4] = HUVEC growth inhibition – cell-based, human, primary screen (AID 575;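 active = viability at or below 30% in both replicate assays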;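 also: 100% = median of untreated cell wells with 0.1% DMSO on each plate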); conditions: HUVEC proliferation, CellTiter-Glo luminescence, 72 h; at 10 µM; stronger effect = lower value
Summary of the method: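 System: primary human umbilical vein endothelial cells; Quantity: 1250 endothelial cells in each well; Buffer or medium: supplemented EBM, 2% fetal bovine serum; Doses: one dose, 10 µM final, 0.1% DMSO; Incubation: 72 h compound incubation; Technique: ATP-based CellTiter-Glo luminescent read; Evaluation: percent of median DMSO-control luminescence; Controls: vehicle and MePR control wells.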

[5] = H69AR cell proliferation blockers – human, duplicate replicates, primary screen (AID 580;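 active = viability at or under a set limit in both replicates, limit being median viability minus 3 SD, cut at about 48% in these data, passing the limit was not always enough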;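 also: 100% = mean luminescence of untreated wells and 0% = no signal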); conditions: H69AR lung tumor cells viability, ATP luminescence, 72 h; at 10 µM; stronger effect = lower value
[6] = MRP1 drug-resistance reversers in H69AR cells – cell-based, doxorubicin co-treatment, pilot screen (AID 601;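 active = viability loss from added drug above about 55%, and viability with drug at most 40%, in both replicates, limit read from the data, passing the limit was not always enough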); conditions: CellTiter-Glo, 72 h, at 10 µM; for differential viability (reversal): stronger effect = higher value
[7] = yeast transport mutant growth inhibition pilot in 384-well plates, post-Golgi transport modulator project (AID 636; in the data active = inhibition above about 31%); conditions: absorbance 615 nm, about 18 h, stronger effect = higher value
[8] = growth suppression of yeast trafficking mutant, preliminary HTS, modulators of trafficking downstream of Golgi apparatus project, 1536-format plate, OD 615 nm (AID 637); conditions: yeast transport mutant growth, absorbance 615 nm, 18 h; stronger effect = higher value
[9] = H69AR cells + 2 uM doxorubicin, measured here: viability with 2 uM doxorubicin, stronger effect = lower value
[10] = H69AR cells, compound alone cytotoxicity

Sequence of Receptor tyrosine-protein kinase erbB-2 (Homo sapiens) (P04626 whole entry, looked up): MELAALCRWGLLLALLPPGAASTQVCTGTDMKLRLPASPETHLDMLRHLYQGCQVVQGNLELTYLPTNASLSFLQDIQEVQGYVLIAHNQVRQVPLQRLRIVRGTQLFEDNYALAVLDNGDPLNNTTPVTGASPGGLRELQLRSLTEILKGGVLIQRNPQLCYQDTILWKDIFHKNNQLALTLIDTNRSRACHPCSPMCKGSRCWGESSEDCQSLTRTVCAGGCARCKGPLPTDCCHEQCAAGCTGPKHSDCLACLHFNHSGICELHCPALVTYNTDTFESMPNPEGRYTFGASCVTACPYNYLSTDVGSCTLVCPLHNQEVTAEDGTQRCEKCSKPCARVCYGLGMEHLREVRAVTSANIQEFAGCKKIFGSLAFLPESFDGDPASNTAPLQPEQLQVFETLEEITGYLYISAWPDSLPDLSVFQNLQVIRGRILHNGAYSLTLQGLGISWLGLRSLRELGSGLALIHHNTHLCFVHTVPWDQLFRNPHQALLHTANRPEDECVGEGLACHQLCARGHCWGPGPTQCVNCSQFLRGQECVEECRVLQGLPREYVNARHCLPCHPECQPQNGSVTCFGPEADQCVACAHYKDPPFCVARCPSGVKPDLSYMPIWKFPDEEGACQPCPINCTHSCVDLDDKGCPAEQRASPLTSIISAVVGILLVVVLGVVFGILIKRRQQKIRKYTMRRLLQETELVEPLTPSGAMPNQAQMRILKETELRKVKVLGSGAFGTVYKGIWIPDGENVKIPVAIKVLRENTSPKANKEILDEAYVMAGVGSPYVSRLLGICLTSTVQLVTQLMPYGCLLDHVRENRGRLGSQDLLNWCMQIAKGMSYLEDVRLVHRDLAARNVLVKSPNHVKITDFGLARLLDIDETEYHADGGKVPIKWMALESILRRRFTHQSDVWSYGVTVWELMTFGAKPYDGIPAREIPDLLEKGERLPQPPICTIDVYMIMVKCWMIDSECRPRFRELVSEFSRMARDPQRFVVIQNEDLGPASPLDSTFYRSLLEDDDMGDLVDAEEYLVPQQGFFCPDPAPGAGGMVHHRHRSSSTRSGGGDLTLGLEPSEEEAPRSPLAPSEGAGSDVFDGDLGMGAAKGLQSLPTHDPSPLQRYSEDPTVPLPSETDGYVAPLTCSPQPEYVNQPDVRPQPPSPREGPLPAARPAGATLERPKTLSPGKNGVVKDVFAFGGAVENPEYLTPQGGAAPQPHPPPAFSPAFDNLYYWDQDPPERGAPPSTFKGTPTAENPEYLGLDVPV

Structure (SMILES)	viability [1] [%]	Her2 level [2]	viability [3]	viability [4]	viability [5]	differential viability (reversal) ([6]; H69AR cells + 2 uM doxorubicin)	viability [6, 9] [%]	viability [6, 10] [%]	inhibition [7]	inhibition [8]
CCOC(=O)Cn1c(CN2CCN(c3cccc(Cl)c3)CC2)nc2c1c(=O)[nH]c(=O)n2C	92.5	87% (inactive)	92.5% (inactive)	69% (inactive)	72.5% (inactive)	-6.24% (inactive)	78.7	72.5	0% (inactive)	1.17% (inactive)
O=C(COc1ccc(S(=O)(=O)NC2CCCCC2)cc1Cl)NCC1CCCO1 (stereo not given)	88.5	98% (inactive)	88.5% (inactive)	98.6% (inactive)	89.4% (inactive)	0.36% (inactive)	89	89.4	-5.07% (inactive)	-7.78% (inactive)
CC(C)Cn1c(CN2CCN(c3ccccc3F)CC2)nc2c1c(=O)[nH]c(=O)n2C	93	93% (inactive)	93% (inactive)	72.9% (inactive)	93% (inactive)	8.27% (inactive)	84.8	93	-4.27% (inactive)	-0.66% (inactive)
O=C(OCC#CCSc1nnc(-c2ccccc2)o1)c1cccs1	130	92% (inactive)	130% (inactive)	98.3% (inactive)	94.9% (inactive)	12.1% (inactive)	82.8	94.9	-6.13% (inactive)	-4.92% (inactive)
CC(C)c1nnc(NC(=O)c2cnccn2)s1	87.5	88.5% (inactive)	87.5% (inactive)	104% (inactive)	92.2% (inactive)	-0.1% (inactive)	92.3	92.2	-3.65% (inactive)	-2.46% (inactive)
CCCc1[nH]nc2c1C(c1cccc(OC(=O)c3ccco3)c1)C(C#N)=C(N)O2 (stereo not given)	93.5	72% (inactive)	93.5% (inactive)	81.6% (inactive)	95.3% (inactive)	1.18% (inactive)	94.1	95.3	-3.16% (inactive)	-1.11% (inactive)
CCOc1cc2[nH]c(=O)n(CCCCC(=O)N3CCCCCC3)c(=O)c2cc1OCC	90	87.5% (inactive)	90% (inactive)	91.6% (inactive)	76.8% (inactive)	2.38% (inactive)	74.4	76.8	-3.29% (inactive)	-0.36% (inactive)
CC1(C)Cc2c(c(-c3ccccc3)nc(N3CCCC3)c2C(N)=O)CO1	106	97.5% (inactive)	106% (inactive)	92.3% (inactive)	87% (inactive)	4.6% (inactive)	82.4	87	-1.95% (inactive)	1.15% (inactive)
CS(=O)(=O)N(CC(=O)Nc1ccc2c(c1)OCCO2)Cc1ccccc1	93.5	92% (inactive)	93.5% (inactive)	107% (inactive)	99.5% (inactive)	12.3% (inactive)	87.2	99.5	-4.93% (inactive)	-0.79% (inactive)
CCN(CCCNC(=O)c1cn(CC)c2ccc(S(=O)(=O)N(C)C)cc2c1=O)c1cccc(C)c1	98	74.5% (inactive)	98% (inactive)	61.6% (inactive)	80% (inactive)	60.4% (active)	19.6	80	-2.8% (inactive)	4.26% (inactive)
CC(=O)Nc1ccc(OC(=O)c2cccs2)cc1	101	97% (inactive)	101% (inactive)	103% (inactive)	87% (inactive)	-13.6% (inactive)	101	87	-1.17% (inactive)	-4.59% (inactive)
CC(Sc1nnnn1-c1ccccc1)C(=O)Nc1ccc(Cl)cn1 (stereo not given)	87.5	89% (inactive)	87.5% (inactive)	73.9% (inactive)	92.7% (inactive)	6.54% (inactive)	86.1	92.7	-2.76% (inactive)	5.4% (inactive)
O=C(O)CN(c1ccccc1)C1SC(=O)NC1=O (stereo not given)	85.5	87.5% (inactive)	85.5% (inactive)	98.5% (inactive)	86.8% (inactive)	3.04% (inactive)	83.8	86.8	-4.93% (inactive)	2.79% (inactive)
CCOC(=O)c1sc2nc(C)cc(C)c2c1N	105	95% (inactive)	105% (inactive)	110% (inactive)	98.4% (inactive)	15.6% (inactive)	82.8	98.4	-5.07% (inactive)	4.52% (inactive)

— PubChem BioAssay
